Assay outcomes (PubChem BioAssay)
PRMT1 FP inh: PRMT1 (human) inhibition, primary screen; Q99873; recombinant PRMT1, activity-based probe fluorescence polarization; inhibition, % at 2.79 µM; hit rate 1.3% among 370,000; AID 652257;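 active = inhibition above about 21% made by adding two undisclosed values, limit read from the data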
mABHD4 FP: ABHD4 (mouse) inhibition, primary FP screen | Q8VD66 | purified mABHD4, FP-Rh probe fluorescence polarization | inhibition, % at 8.92 µM | hit rate 0.54% among 370,000;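 active = inhibition exceeding the mean over every tested compound plus 3 SD, cut at about 30% in these data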;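 also: 0% = plate median of compound wells and 100% = S159A mutant with DMSO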
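system = mouse ABHD4 enzyme, wild type | medium = HEPES pH 7.0, NaCl, Pluronic buffer | also added = FP-Rh probe | incubation = Enzyme–compound pre-incubation 45 min, then probe 60 min, both 25 °C | technique = fluorescence polarization, excitation 525 nm, emission 598 nm, BODIPY TMR filters | controls = S159A mutant high control, sample median low control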
TCR CD3 inh: human TCR-CD3 binding inhibition. TAMRA-labeled TCR probe fluorescence, biochemical. hit rate 0.37% among 360,000. AID 651800. inhibition, % at 9.4 µM; in the data active = inhibition above about 19%;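 also: recombinant mutant TCR 2C K166C tagged with TAMRA read by polarization; 0% = receptor in buffer alone and 100% = receptor with positive control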
SIAE primary: blocks human sialic acid acetylesterase | Q9HAT2 | SIAE FP-Rh probe binding, fluorescence polarization | hit rate 0.69% among 370,000 | inhibition, % at 9.66 µM;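 active = inhibition above a cutoff: mean of compounds within the control limits plus 3 SD of those, cut at about 17% in these data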;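 also: 0% = plate median of compound wells and 100% = probe without SIAE protein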
Target sequence (Q9HAT2 whole entry, looked up): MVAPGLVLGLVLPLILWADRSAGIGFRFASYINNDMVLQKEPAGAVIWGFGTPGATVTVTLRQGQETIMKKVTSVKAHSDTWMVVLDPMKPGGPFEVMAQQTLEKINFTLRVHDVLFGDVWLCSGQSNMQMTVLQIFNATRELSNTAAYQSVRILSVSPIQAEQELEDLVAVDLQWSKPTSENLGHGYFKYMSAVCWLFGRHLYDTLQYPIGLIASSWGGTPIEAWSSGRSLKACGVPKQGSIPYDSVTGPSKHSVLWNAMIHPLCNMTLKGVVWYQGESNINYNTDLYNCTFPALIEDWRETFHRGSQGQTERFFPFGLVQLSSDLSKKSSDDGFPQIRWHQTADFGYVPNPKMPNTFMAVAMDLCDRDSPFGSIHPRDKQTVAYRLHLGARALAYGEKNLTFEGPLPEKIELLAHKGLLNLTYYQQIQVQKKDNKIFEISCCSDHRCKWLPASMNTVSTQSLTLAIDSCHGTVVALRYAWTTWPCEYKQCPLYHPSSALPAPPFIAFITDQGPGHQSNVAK
ATG4B inhibitor: inhibitors of human ATG4B cysteine protease; Q9Y4P1; ATG4B cleavage of LC3-PLA2, NBD-HPC fluorescence, 1 h; inhibition, % at 8.33 µM; hit rate 0.51% among 340,000; AID 504462; in the data active = inhibition above about 40%
HTRA1 inhibitor: HTRA1 (human) protease inhibition; recombinant HTRA1, FP-rhodamine activity-based probe, fluorescence polarization; hit rate 0.5% among 340,000; Q92743; AID 504803; inhibition, % at 5.96 µM; in the data active = inhibition above about 36%;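 also: 0% = enzyme with DMSO and 100% = wells lacking enzyme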
ATG4B conf: confirmation of human ATG4B inhibitors. hit rate 92% among 320. shares compounds with ATG4B inhibitor. ATG4B protease fluorescent substrate cleavage assay. inhibition, % at 8.33 µM; in the data active = inhibition above about 39%
PLA2 ctr: counter-screen for ATG4B inhibitors: human phospholipase A2 | purified PLA2, NBD-C6-HPC fluorescence, 45 min | inhibition, % at 8.33 µM | AID 588402 | hit rate 66% among 1,600 | shares compounds with ATG4B inhibitor; in the data active = inhibition above about 50%
Target sequence (P04054 whole entry, looked up): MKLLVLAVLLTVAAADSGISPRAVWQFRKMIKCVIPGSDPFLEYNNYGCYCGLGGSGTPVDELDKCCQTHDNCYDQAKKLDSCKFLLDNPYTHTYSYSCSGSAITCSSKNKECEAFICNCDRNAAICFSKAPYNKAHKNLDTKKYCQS
HTRA1 conf: confirmation of human HTRA1 inhibitors. shares compounds with HTRA1 inhibitor. recombinant HTRA1, FP-rhodamine activity-based probe, fluorescence polarization. inhibition, % at 5.96 µM. hit rate 66% among 1,600. AID 540248;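 active = mean inhibition over three repeats above a set limit taken from the earlier primary screen, cut at about 37% in these data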;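 also: 0% = HTRA1 with DMSO and 100% = wells lacking HTRA1; inhibitors block probe binding so polarization drops and inhibition rises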
The depositor's hits bear a star; nt = not tested or not shown. Rows were chosen to be rich in hits. Some 2.9% of all compounds tested hit in one or more screens of this group.

SMILES	PRMT1 FP inh	mABHD4 FP	TCR CD3 inh	SIAE primary	ATG4B inhibitor	HTRA1 inhibitor	PLA2 ctr	HTRA1 conf	others
Nc1c(S(=O)(=O)O)cc(NC(=O)c2ccccc2)c2c1C(=O)c1ccccc1C2=O	nt	nt	nt	nt	76*	55*	68*	72*
O=C(COC(=O)c1ccccn1)Nc1ncc(C(F)(F)F)cc1Cl	2	4	-3	-5	3	6	nt	nt
Cc1cccc(NC(=O)Nc2nc3ncccn3c2-c2ccc(F)cc2)c1	2	6	nt	1	nt	nt	nt	nt
O=C1N[C@@H](c2ccccc2)COC(=O)[C@H](Cc2ccc(F)cc2)CC/C=C/C[C@@H]1CC(=O)N(CCO)Cc1ccccc1	0	-8	6	-3	48*	-32	57*	nt
CCc1ccc(-n2cccc2/C=C2/C(=N)N3C(=NC2=O)SN=C3S(C)(=O)=O)cc1	2	-136	6	-58	45*	-66	33	nt	ATG4B conf=68*
Cc1ccccc1Cn1cc(CN2[C@@H](Cc3ccccc3)COc3cc(Br)ccc3S2(=O)=O)nn1	-1	-29	nt	-1	nt	nt	nt	nt
COCCCN1C(=O)[C@H](CC(=O)NCc2ccc(OC)c(OC)c2)[C@]2(C(=O)OC)CCCCC=C12	-4	5	nt	5	nt	nt	nt	nt
COC(=O)C1CN(C2CC2)CCS(=O)(=O)N1Cc1cn(Cc2ccc(C)cc2)nn1 (centres undefined)	-1	10	nt	10	nt	nt	nt	nt
Cc1c(Cl)cccc1NS(=O)(=O)c1ccc2c(c1)C1C=CCC1C(c1ccc(C(=O)O)cc1)N2 (centres undefined)	nt	nt	nt	nt	101*	38*	92*	31
CC[C@H](C)/C=C/C1=CC2=C(Cl)C(=O)[C@@]3(C)OC(=O)C(C(=O)[C@H](C)[C@@H](C)O)=C3C2=CO1	nt	nt	nt	nt	42*	54*	54*	68*
Clc1ccc([C@H]2OC[C@@]3(CNC4CCCCC4)CS[C@H](c4ccc(Cl)cc4)N23)cc1	4	-3	nt	-3	nt	nt	nt	nt
CCc1nc(N2CCN(Cc3ccc4c(c3)OCO4)CC2)c2oc3ccccc3c2n1	-1	-9	-1	-8	49*	-32	70*	nt
CN(C)S(=O)(=O)c1ccc(NC(=S)NC(=O)C2CCC2)cc1	8	-8	-4	-4	2	-2	nt	nt
O=c1cc(-c2ccc(O)c(-c3c(O)cc(O)c4c(=O)cc(-c5ccc(O)cc5)oc34)c2)oc2cc(O)cc(O)c12	1	-76	8	-30	82*	40*	76*	76*
N#Cc1c(N)[nH]c2ccc(Sc3ccccc3)cc12	-3	13	5	9	41*	41*	40	33	ATG4B conf=68*
C=CC#CC[N+]1(CC#Cc2ccccc2)CCOCC1	-7	6	11	8	70*	57*	-3	65*	ATG4B conf=46*
CC(C)(C)c1ccc(OCc2ccc(C(=O)N/N=C3\CC4CC=CC34)cc2)cc1 (centres undefined)	-1	4	7	0	49*	8	56*	nt
Cc1oc2c(CN3CCCCC3C)c(O)ccc2c(=O)c1-c1ccccc1 (centres undefined)	-8	2	-2	0	-9	0	nt	nt
C[C@@H]1CCCN1c1cccc2c1S(=O)(=O)N1CC[C@H](C1)O2	0	3	nt	3	nt	nt	nt	nt
COc1cc(CCc2ccccc2)c(C(=O)O)c(O)c1C/C=C(/C)CCC=C(C)C	4	-124	0	-12	85*	-131	90*	nt
CC1CC(C)CN(C(=O)c2ccc3c(c2NCCO)C(=O)c2ccccc2C3=O)C1 (centres undefined)	1	27	-26	1	59*	41*	67*	53*
O=C(N/N=C/c1cc(Br)c(Br)o1)c1ccc2c(c1)OCCO2	9	6	9	7	-1	5	nt	nt
COC(=O)c1cc(-c2ccc(C)c(C)c2)c(=O)n2c1CCC2	3	3	nt	0	nt	nt	nt	nt
COc1ccccc1OCc1ccc(C(=O)n2nc(C)c(Cl)c2C)o1	4	-4	-4	3	75*	13	77*	nt
Cc1ccc(N=Cc2cc(Cc3ccccc3Cl)cc([N+](=O)[O-])c2O)c(O)c1	nt	nt	nt	nt	92*	71*	79*	65*
SMILES	PRMT1 FP inh	mABHD4 FP	TCR CD3 inh	SIAE primary	ATG4B inhibitor	HTRA1 inhibitor	PLA2 ctr	HTRA1 conf	others
O=C(Cc1c[nH]c2ccccc12)Nc1ccc(Nc2ccncc2)cc1	0	6	-1	15	nt	nt	nt	nt
O=C(NCc1cccc(Cl)c1)c1ccc(S(=O)(=O)Nc2cccc(C(F)(F)F)c2)cc1	1	-77	2	-46	58*	-67	60*	nt
CCN(Cc1ccccc1)C(=O)C1CCCN(c2ncccn2)C1 (centres undefined)	2	-4	nt	-3	nt	nt	nt	nt
Cc1cccn2c(=O)c(/C=C(\C#N)C(=O)NCc3ccco3)c(N3CCCCC3)nc12	-1	-8	1	-10	63*	-9	60*	nt
COC1=CC(=O)C(O)=C(CCCCCCC/C=C/CCCCCCCC2=C(O)C(=O)C=C(OC)C2=O)C1=O	nt	nt	nt	nt	52*	64*	78*	93*
Cc1ccc(-n2c(COc3ccccc3)nnc2SCC(=O)Nc2ccc3c(c2)OCO3)cc1	-1	-8	nt	-3	nt	nt	nt	nt
Cc1ccc(NC(=O)CCS(=O)(=O)c2ccccc2)c(C)c1	3	0	nt	7	nt	nt	nt	nt
Oc1ccc2ccccc2c1/C=N/Nc1nnc(-c2ncc[nH]2)c2ccccc12	-3	23	7	16	48*	38*	39	100*	ATG4B conf=49*
CCOc1ccc(-n2ccnc(SCC(=O)NC3CCCC3)c2=O)cc1	9	6	14	4	1	-1	nt	nt
O=C1C(Nc2ccccc2)=C/C(=N/S(=O)(=O)c2cccs2)c2ccccc21	nt	nt	nt	nt	72*	63*	78*	62*
O=C(O)c1cccc(CSc2nc(-c3ccccc3)cc(C(F)(F)F)n2)c1	0	-28	-1	8	30	-37	nt	nt
O=C1Nc2ccccc2/C1=C/c1ccccc1F	1	-5	3	-5	-3	1	nt	nt
NS(=O)(=O)c1ccc(N=Nc2c(O)ccc3ccccc23)cc1	-9	4	4	13	-4	11	nt	nt
Cc1c(C)c(C)c(CO/N=C/c2cccs2)c(C)c1C	-4	4	-4	3	60*	-1	42	nt	ATG4B conf=66*
N=C(N)c1ccc(N=Nc2c(O)ccc3c2[nH]c2ccccc23)cc1	4	47*	-2	9	86*	85*	18	61*	ATG4B conf=38*
